Laboratory results published in paper PMC9359741 (Clinical Cancer Research, 2022).

Tests used:
[1] = test system: patients with PDA, PD-1/PD-L1 IR advanced solid tumors or prOVCA; assay: Phase 2, ARRY-382 300 mg QD plus pembrolizumab 200 mg IV Q3W: adverse events; type: in vivo, human; conditions: all patients
In short: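 Open-label study at 12 US centres with three cohorts: pancreatic ductal adenocarcinoma after ≥1 prior systemic line; tumours progressing on anti-PD-1/PD-L1; ovarian, peritoneal or fallopian cancer progressing ≤6 months after ≥4 platinum cycles. Oral test compound 300 mg QD plus anti-PD-1 antibody 200 mg IV every 3 weeks. AEs, SAEs and labs graded by CTCAE v4.03 in all dosed patients; descriptive summary.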

[2] = test system: patients with selected advanced solid tumors; type: in vivo, human; conditions: Phase 1b
In short: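 Adults (≥18 y) with histologically or cytologically confirmed selected advanced solid tumours. Oral test compound started at 200 mg QD, with planned escalation to 400 mg QD, plus anti-PD-1 antibody 2 mg/kg IV every 3 weeks. DLT incidence defined the MTD (DLT criteria in supplement). AEs and lab abnormalities were graded by CTCAE v4.03 in all patients given ≥1 dose and summarized descriptively.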

pancreatic cancer = conditions: plus nivolumab; pancreatic cancer (N = 31); MSI-Stable; cited from earlier work
[3] = test system: HNSCC, relapsed/refractory glioblastoma; conditions: plus spartalizumab; cited from earlier work
[4] = test system: advanced/metastatic PDA or colorectal cancer; conditions: plus durvalumab; cited from earlier work

## pembrolizumab: humanized monoclonal antibody that blocks the interaction between PD-1 and its ligands PD-L1 and PD-L2 [reference compound]
[1]
  AEs considered to be related to pembrolizumab: 36 (63.2%) n (%)
[2]; Total, N = 19
  Pembrolizumab-related AEs: All AEs: 12 (63.2%) n (%)
[2]; all patients
  Pembrolizumab-related increased AST: 36.8%
  Pembrolizumab-related increased lipase: 26.3%

## cabiralizumab: a CSF-1R–targeting antibody
Pancreatic cancer
  Patients with a PR: 3 patients

## CNC(=O)c1cc(Oc2ccc3nc(N[C@@H]4CCCC[C@H]4O)sc3c2)ccn1 [BLZ945]
[3]
  Patients with a PR: 2 patients

## FC(F)(F)c1ccc(CNc2ccc(Cc3c[nH]c4ncc(Cl)cc34)cn2)cn1 [pexidartinib]
[4]
  Patients with stable disease: 4 patients
